Data as given in ChEMBL document CHEMBL5724801, “EUbOPEN Chemogenomics Library - Multiplex” (2024).
“And” between values parts separate entries of the source, which are not always exact repeats. Equal values may be shown once.

Test system: Fibroblast
Assay: Multiplex assay against human fibroblast
Type: toxicity, cell-based
Method in brief: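 At seeding, live cells were stained with Hoechst33342, BioTracker Green Microtubule Cytoskeleton Dye, MitoTracker Red and Annexin V Alexa Fluor 680. After compound addition they were imaged on a CQ1 microscope at 37°C and 5% CO2, and CellPathfinder machine-learning gating sorted them into Hoechst high-intensity objects or normal cells, with normal cells further split into healthy, pyknosed or fragmented nuclei and pyknosed cells into mitotic or apoptotic. Tubulin, mitochondrial-mass and membrane-permeability phenotypes are given as per cents of cells with healthy nuclei.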

[1] = 12 h, 1 µM, compound concentration 1 uM
[2] = 12 h, 10 µM, compound concentration 10 uM
[3] = 24 h, 1 µM, compound concentration 1 uM
[4] = 24 h, 10 µM, compound concentration 10 uM
[5] = 48 h, 1 µM, compound concentration 1 uM
[6] = 48 h, 10 µM, compound concentration 10 uM

SMILES: CN1CCN(c2nc3cc(C(F)(F)F)ccc3n3cccc23)CC1.O=C(O)/C=C\C(=O)O.O=C(O)/C=C\C(=O)O
- Population Apoptotic (%) [1]: 50% and 26%
- Population Fragmented Nuclei (%) [1]: 18% and 24%
- Population Healthy Nuclei (%) [1]: 71% and 46%
- Population Hoechst High Intensity Objects (%) [1]: 0% and 6%
- Population Membrane Permeable-Phenotype (%) [1]: 0% and 6%
- Population Mitochondria Different-Phenotype (%) [1]: 5% and 4%
- Population Mitotic Cells (%) [1]: 50% and 73%
- Population Normal (%) [1]: 99% and 93%
- Population Tubulin-Different-Phenotype (%) [1]: 27% and 47%
- Total Cell Count [1]: 146 and 107
- Population Apoptotic (%) [2]: 40% and 60%
- Population Fragmented Nuclei (%) [2]: 29% and 35%
- Population Healthy Nuclei (%) [2]: 59% and 41%
- Population Hoechst High Intensity Objects (%) [2]: 2% and 4%
- Population Membrane Permeable-Phenotype (%) [2]: 0% and 4%
- Population Mitochondria Different-Phenotype (%) [2]: 25% and 38%
- Population Mitotic Cells (%) [2]: 59% and 40%
- Population Normal (%) [2]: 97% and 95%
- Population Pyknosed Nuclei (%) [2]: 10% and 22%
- Population Tubulin-Different-Phenotype (%) [2]: 69% and 85%
- Total Cell Count [2]: 207 and 117
- Population Apoptotic (%) [3]: 66% and 40%
- Population Fragmented Nuclei (%) [3]: 16% and 35%
- Population Healthy Nuclei (%) [3]: 72% and 42%
- Population Hoechst High Intensity Objects (%) [3]: 1% and 6%
- Population Membrane Permeable-Phenotype (%) [3]: 0% and 7%
- Population Mitochondria Different-Phenotype (%) [3]: 2% and 7%
- Population Mitotic Cells (%) [3]: 33% and 59%
- Population Normal (%) [3]: 98% and 93%
- Population Pyknosed Nuclei (%) [3]: 10% and 22%
- Population Tubulin-Different-Phenotype (%) [3]: 23% and 43%
- Total Cell Count [3]: 142 and 104
- Population Apoptotic (%) [4]: 77% and 63%
- Population Fragmented Nuclei (%) [4]: 24% and 37%
- Population Healthy Nuclei (%) [4]: 64% and 43%
- Population Hoechst High Intensity Objects (%) [4]: 6% and 1%
- Population Membrane Permeable-Phenotype (%) [4]: 0% and 6%
- Population Mitochondria Different-Phenotype (%) [4]: 32%
- Population Mitotic Cells (%) [4]: 22% and 36%
- Population Normal (%) [4]: 93% and 98%
- Population Pyknosed Nuclei (%) [4]: 10% and 19%
- Population Tubulin-Different-Phenotype (%) [4]: 75% and 86%
- Total Cell Count [4]: 214 and 117
- Population Apoptotic (%) [5]: 44% and 42%
- Population Fragmented Nuclei (%) [5]: 25% and 37%
- Population Healthy Nuclei (%) [5]: 63% and 40%
- Population Hoechst High Intensity Objects (%) [5]: 2% and 3%
- Population Membrane Permeable-Phenotype (%) [5]: 1% and 0%
- Population Mitochondria Different-Phenotype (%) [5]: 2%
- Population Mitotic Cells (%) [5]: 55% and 57%
- Population Normal (%) [5]: 97% and 96%
- Population Pyknosed Nuclei (%) [5]: 11% and 21%
- Population Tubulin-Different-Phenotype (%) [5]: 22% and 57%
- Total Cell Count [5]: 162 and 102
- Population Apoptotic (%) [6]: 77% and 63%
- Population Fragmented Nuclei (%) [6]: 22% and 33%
- Population Healthy Nuclei (%) [6]: 68% and 57%
- Population Hoechst High Intensity Objects (%) [6]: 7% and 5%
- Population Membrane Permeable-Phenotype (%) [6]: 0% and 1%
- Population Mitochondria Different-Phenotype (%) [6]: 28% and 23%
- Population Mitotic Cells (%) [6]: 22% and 36%
- Population Normal (%) [6]: 92% and 94%
- Population Pyknosed Nuclei (%) [6]: 9%
- Population Tubulin-Different-Phenotype (%) [6]: 77% and 85%
- Total Cell Count [6]: 211 and 118

SMILES: COc1cccc2c1c(NS(=O)(=O)c1ccc(Cl)s1)nn2Cc1cccc(CNC(=O)C(C)(C)O)c1
- Population Apoptotic (%) [1]: 43% and 33%
- Population Fragmented Nuclei (%) [1]: 16% and 26%
- Population Healthy Nuclei (%) [1]: 66% and 54%
- Population Hoechst High Intensity Objects (%) [1]: 0%
- Population Membrane Permeable-Phenotype (%) [1]: 1% and 4%
- Population Mitochondria Different-Phenotype (%) [1]: 2% and 1%
- Population Mitotic Cells (%) [1]: 56% and 66%
- Population Normal (%) [1]: 99% and 100%
- Population Pyknosed Nuclei (%) [1]: 17% and 18%
- Population Tubulin-Different-Phenotype (%) [1]: 27% and 18%
- Total Cell Count [1]: 134 and 112
- Population Apoptotic (%) [2]: 42% and 41%
- Population Fragmented Nuclei (%) [2]: 13% and 24%
- Population Healthy Nuclei (%) [2]: 72% and 55%
- Population Hoechst High Intensity Objects (%) [2]: 2% and 7%
- Population Membrane Permeable-Phenotype (%) [2]: 1% and 7%
- Population Mitochondria Different-Phenotype (%) [2]: 11% and 4%
- Population Mitotic Cells (%) [2]: 57% and 58%
- Population Normal (%) [2]: 97% and 92%
- Population Pyknosed Nuclei (%) [2]: 13% and 19%
- Population Tubulin-Different-Phenotype (%) [2]: 37% and 55%
- Total Cell Count [2]: 211 and 174
- Population Apoptotic (%) [3]: 55% and 50%
- Population Fragmented Nuclei (%) [3]: 19% and 28%
- Population Healthy Nuclei (%) [3]: 68% and 49%
- Population Hoechst High Intensity Objects (%) [3]: 2% and 1%
- Population Membrane Permeable-Phenotype (%) [3]: 2% and 7%
- Population Mitochondria Different-Phenotype (%) [3]: 3% and 5%
- Population Mitotic Cells (%) [3]: 44% and 50%
- Population Normal (%) [3]: 97% and 98%
- Population Pyknosed Nuclei (%) [3]: 12% and 22%
- Population Tubulin-Different-Phenotype (%) [3]: 28% and 35%
- Total Cell Count [3]: 144 and 110
- Population Apoptotic (%) [4]: 48% and 50%
- Population Fragmented Nuclei (%) [4]: 11% and 22%
- Population Healthy Nuclei (%) [4]: 74% and 55%
- Population Hoechst High Intensity Objects (%) [4]: 2% and 8%
- Population Membrane Permeable-Phenotype (%) [4]: 1% and 6%
- Population Mitochondria Different-Phenotype (%) [4]: 7% and 2%
- Population Mitotic Cells (%) [4]: 52% and 50%
- Population Normal (%) [4]: 97% and 92%
- Population Pyknosed Nuclei (%) [4]: 13% and 22%
- Population Tubulin-Different-Phenotype (%) [4]: 30% and 48%
- Total Cell Count [4]: 190 and 175
- Population Apoptotic (%) [5]: 62% and 75%
- Population Fragmented Nuclei (%) [5]: 21% and 26%
- Population Healthy Nuclei (%) [5]: 66% and 60%
- Population Hoechst High Intensity Objects (%) [5]: 5% and 2%
- Population Membrane Permeable-Phenotype (%) [5]: 1% and 8%
- Population Mitochondria Different-Phenotype (%) [5]: 5% and 3%
- Population Mitotic Cells (%) [5]: 37% and 25%
- Population Normal (%) [5]: 94% and 97%
- Population Pyknosed Nuclei (%) [5]: 12%
- Population Tubulin-Different-Phenotype (%) [5]: 30% and 55%
- Total Cell Count [5]: 135 and 99
- Population Apoptotic (%) [6]: 63% and 51%
- Population Fragmented Nuclei (%) [6]: 13% and 33%
- Population Healthy Nuclei (%) [6]: 73% and 49%
- Population Hoechst High Intensity Objects (%) [6]: 5% and 6%
- Population Membrane Permeable-Phenotype (%) [6]: 3%
- Population Mitochondria Different-Phenotype (%) [6]: 10% and 4%
- Population Mitotic Cells (%) [6]: 36% and 48%
- Population Normal (%) [6]: 94% and 93%
- Population Pyknosed Nuclei (%) [6]: 12% and 17%
- Population Tubulin-Different-Phenotype (%) [6]: 40% and 43%
- Total Cell Count [6]: 187
